Measured values as given in ChEMBL document CHEMBL1144782, “Isoindolo[2,1-a]quinoxaline derivatives, novel potent antitumor agents with dual inhibition of tubulin polymerization and topoisomerase I” (2008).

How the values were obtained:
Type in all cases: functional
SK-MEL-2 = assay: Antitumor activity against human SKMEL2 cells
How it was run: (§1)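 Run by the NCI in its in vitro disease-oriented screen of about 60 human tumour cell lines. For each line it reports pGI50 (50% net growth inhibition), pTGI (total growth inhibition) and pLC50 (50% net cell death), each as –log molar concentration. Where an effect was not reached within the tested range, the highest tested concentration was used.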

ACHN = assay: Antitumor activity against human ACHN cells; how it was run: as §1
UACC-62 = assay: Antitumor activity against human UACC62 cells
How it was run: (§2)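 NCI 60-cell-line screen. Parameters were GI50 (50% net growth inhibition), TGI and LC50, each reported as –log molar concentration. Where an effect was not reached within the tested range, the highest tested concentration was used in the calculation.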

Malme-3M = assay: Antitumor activity against human MALME3M cells; how it was run: as §1
HT-29 = assay: Antitumor activity against human HT29 cells; how it was run: as §1
CAKI-1 = assay: Antitumor activity against human CAKI1 cells; how it was run: as §1
HOP-62 = assay: Antitumor activity against human HOP62 cells; how it was run: as §1
DU-145 = assay: Antitumor activity against human DU145 cells; conditions: Homo sapiens, DU-145; read-out: Log LC50 (the source's name) (converted); how it was run: as §1
OVCAR-3 = assay: Antitumor activity against human OVCAR-3 cells; how it was run: as §1
HOP-92 = assay: Antitumor activity against human HOP92 cells; how it was run: as §1
NCI-H460 = assay: Cell viability against human NCI-H460 cells at 10 uM
MOLT-4 = assay: Antitumor activity against human MOLT4 cells; how it was run: as §1
OVCAR-8 = assay: Antitumor activity against human OVCAR8 cells; how it was run: as §1
NCI-H23 = assay: Antitumor activity against human NCI-H23 cells; how it was run: as §1
MCF7 [1] = assay: Growth inhibition of human multidrug-resistant MCF7 cells after 72 hrs by MTT assay; conditions: MCF7, 72 h
How it was run: (§3)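 Growth inhibition by MTT after 72 h incubation. Resistant sublines: LoVoDoxo and MCF-7 MDR were kept in 0.1 µg/mL doxorubicin; CEMVbl-100 was selected against vinblastine. GI50 given as mean ± SEM of three independent experiments. Resistance index is resistant-line GI50 over parental GI50.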

MDA-MB-435 = assay: Antitumor activity against human MDA-MB-435 cells; how it was run: as §1
MCF7 [2] = assay: Growth inhibition of human MCF7 cells after 72 hrs by MTT assay; conditions: MCF7, 72 h; how it was run: as §3
SK-MEL-28 = assay: Antitumor activity against human SKMEL28 cells; how it was run: as §1
NCI-H522 = assay: Antitumor activity against human NCI-H522 cells; how it was run: as §1
SF-268 [3] = assay: Antitumor activity against human SF268 cells; how it was run: as §1
RXF 393 = assay: Antitumor activity against human RXF393 cells; how it was run: as §1
A498 = assay: Antitumor activity against human A498 cells; how it was run: as §1
SK-OV-3 = assay: Antitumor activity against human SKOV3 cells; how it was run: as §1
TK-10 = assay: Antitumor activity against human TK10 cells; how it was run: as §2
SF-295 = assay: Antitumor activity against human SF295 cells; how it was run: as §1
SN12C = assay: Antitumor activity against human SN12C cells; how it was run: as §1
MCF7 [4] = assay: Resistance index, Ratio of GI50 for human multidrug-resistant MCF7 cells to GI50 for human MCF7 cells; how it was run: as §3
T47D = assay: Antitumor activity against human T47D cells; how it was run: as §2
HCT-15 = assay: Antitumor activity against human HCT15 cells; how it was run: as §1
NCI/ADR-RES = assay: Antitumor activity against human NCI/ADR-RES cells; how it was run: as §1
RPMI-8226 = assay: Antitumor activity against human RPMI8226 cells; how it was run: as §1
CCRF-CEM = assay: Growth inhibition of human CEM cells after 72 hrs by MTT assay; how it was run: as §3
[5] = Antitumor activity against human NCI-H322 cells; how it was run: as §1
Hs-578T = assay: Antitumor activity against human HS578T cells; how it was run: as §1
COLO 205 = assay: Antitumor activity against human COLO205 cells; how it was run: as §1
PC-3 = assay: Antitumor activity against human PC3 cells; how it was run: as §1
SF-268 [6] = assay: Cell viability against human SF268 cells at 10 uM
U-251 = assay: Antitumor activity against human U251 cells; how it was run: as §2
SW-620 = assay: Antitumor activity against human SW620 cells; how it was run: as §2
M14 = assay: Antitumor activity against human M14 cells; how it was run: as §1
[7] = read-out: Log LC50 (the source's name) (converted)

## COc1ccc2c(c1)[nH]c(=O)c1c3ccccc3cn21
SK-MEL-2
  GI50: 158 nM
  LC50: 7760 nM
SK-MEL-2; read-out: pTGI (converted)
  TGI: 2510 nM
ACHN
  GI50: 126 nM
  LC50 (50% net cell kill): 4370 nM
ACHN; read-out: pTGI (converted)
  TGI: 1820 nM
UACC-62
  GI50: 74.1 nM
  LC50: 4370 nM
UACC-62; read-out: pTGI (converted)
  TGI: 1910 nM
Malme-3M
  GI50: 10 nM
Malme-3M; [7]
  CC50: 8510 nM
Malme-3M; read-out: pTGI (converted)
  TGI: 3390 nM
HT-29
  GI50: 33.9 nM
  LC50: > 100000 nM
HT-29; read-out: pTGI (converted)
  TGI: 1480 nM
CAKI-1
  GI50: 35.5 nM
  LC50: 5130 nM
CAKI-1; read-out: pTGI (converted)
  TGI: 2000 nM
HOP-62
  GI50: 30.9 nM
  LC50 (50% net cell death): 3890 nM
HOP-62; read-out: pTGI (converted)
  TGI: 1230 nM
DU-145
  CC50: 4270 nM
OVCAR-3
  GI50: 22.4 nM
  LC50 (50% net cell death): 2880 nM
OVCAR-3; read-out: pTGI (converted)
  TGI: 64.6 nM
HOP-92
  GI50: 1000 nM
  LC50: 39800 nM
HOP-92; read-out: pTGI (converted)
  TGI: 15800 nM
NCI-H460
  Activity: 0%
MOLT-4
  GI50: 77.6 nM
  LC50: 75900 nM
MOLT-4; read-out: pTGI (converted)
  TGI: 2140 nM
OVCAR-8
  GI50: 57.5 nM
  LC50 (50% net cell death): > 100000 nM
OVCAR-8; read-out: pTGI (converted)
  TGI: 2340 nM
NCI-H23
  GI50: 42.7 nM
  LC50 (50% net cell kill): > 100000 nM
NCI-H23; read-out: pTGI (converted)
  TGI: 3390 nM
MCF7 [1]
  GI50: 150 nM
MDA-MB-435
  GI50: 4.07 nM
  LC50 (50% net cell death): > 100000 nM
MDA-MB-435; read-out: pTGI (converted)
  TGI: 20.9 nM
MCF7 [2]
  GI50: 170 nM
SK-MEL-28
  GI50: 52.5 nM
SK-MEL-28; [7]
  CC50: 6610 nM
SK-MEL-28; read-out: pTGI (converted)
  TGI: 2510 nM
NCI-H522
  GI50: 60.3 nM
NCI-H522; [7]
  CC50: 10000 nM
NCI-H522; read-out: pTGI (converted)
  TGI: 2290 nM
SF-268 [3]
  GI50: 74.1 nM
SF-268 [3]; [7]
  CC50: 87100 nM
SF-268 [3]; read-out: pTGI (converted)
  TGI: 2950 nM
RXF 393
  GI50: 20.4 nM
RXF 393; [7]
  CC50: > 100000 nM
RXF 393; read-out: pTGI (converted)
  TGI: 3160 nM
A498
  GI50: 22.4 nM
A498; [7]
  CC50: > 100000 nM
A498; read-out: pTGI (converted)
  TGI: 1350 nM
SK-OV-3
  GI50: 38.9 nM
  LC50 (50% net cell kill): 8510 nM
SK-OV-3; read-out: pTGI (converted)
  TGI: 1620 nM
TK-10
  GI50: 513 nM
TK-10; [7]
  CC50: 6610 nM
TK-10; read-out: pTGI (converted)
  TGI: 2450 nM
SF-295
  GI50: 26.9 nM
SF-295; [7]
  CC50: 4170 nM
SF-295; read-out: pTGI (converted)
  TGI: 1050 nM
SN12C
  GI50: 57.5 nM
  LC50: > 100000 nM
SN12C; read-out: pTGI (converted)
  TGI: 2090 nM
MCF7 [4]
  RatioGI50: 0.9
T47D
  GI50: 47.9 nM
  LC50: > 100000 nM
T47D; read-out: pTGI (converted)
  TGI: 4570 nM
HCT-15
  GI50: 26.3 nM
HCT-15; [7]
  CC50: 4570 nM
HCT-15; read-out: pTGI (converted)
  TGI: 1150 nM
NCI/ADR-RES
  GI50: 21.4 nM
  LC50: 10000 nM
NCI/ADR-RES; read-out: pTGI (converted)
  TGI: 57.5 nM
RPMI-8226
  GI50: 36.3 nM
RPMI-8226; [7]
  CC50: 6920 nM
RPMI-8226; read-out: pTGI (converted)
  TGI: 1410 nM
CCRF-CEM
  GI50: 20 nM
[5]
  GI50: 83.2 nM
  LC50 (50% net cell death): 7760 nM
[5]; read-out: pTGI (converted)
  TGI: 2570 nM
Hs-578T
  GI50: 51.3 nM
Hs-578T; [7]
  CC50: > 100000 nM
Hs-578T; read-out: pTGI (converted)
  TGI: 2690 nM
COLO 205
  GI50: 40.7 nM
  LC50: 5750 nM
COLO 205; read-out: pTGI (converted)
  TGI: 1150 nM
PC-3
  GI50: 37.1 nM
  LC50 (50% net cell death): > 100000 nM
PC-3; read-out: pTGI (converted)
  TGI: 2570 nM
SF-268 [6]
  Activity: 1%
U-251
  GI50: 43.6 nM
U-251; [7]
  CC50: 5010 nM
U-251; read-out: pTGI (converted)
  TGI: 1510 nM
SW-620
  GI50: 26.3 nM
SW-620; [7]
  CC50: 4170 nM
SW-620; read-out: pTGI (converted)
  TGI: 1410 nM
M14
  GI50: 10 nM
M14; [7]
  CC50: 3630 nM
M14; read-out: pTGI (converted)
  TGI: 12900 nM
